From ChEMBL document CHEMBL4266033, “Neolymphostin A Is a Covalent Phosphoinositide 3-Kinase (PI3K)/Mammalian Target of Rapamycin (mTOR) Dual Inhibitor That Employs an Unusual Electrophilic Vinylogous Ester” (J Med Chem, 2018)
The source made the active and inactive calls. The calls are words filed in the database; no cut-off is given here.

Assays:
[1] = molecular target: T1, Phosphatidylinositol 4,5-bisphosphate 3-kinase catalytic subunit alpha isoform (Homo sapiens, UniProt P42336); assay: Binding affinity to human PI3Kalpha after 1 hr by KINOMEscan assay
T1 sequence (P42336 whole entry, canonical isoform): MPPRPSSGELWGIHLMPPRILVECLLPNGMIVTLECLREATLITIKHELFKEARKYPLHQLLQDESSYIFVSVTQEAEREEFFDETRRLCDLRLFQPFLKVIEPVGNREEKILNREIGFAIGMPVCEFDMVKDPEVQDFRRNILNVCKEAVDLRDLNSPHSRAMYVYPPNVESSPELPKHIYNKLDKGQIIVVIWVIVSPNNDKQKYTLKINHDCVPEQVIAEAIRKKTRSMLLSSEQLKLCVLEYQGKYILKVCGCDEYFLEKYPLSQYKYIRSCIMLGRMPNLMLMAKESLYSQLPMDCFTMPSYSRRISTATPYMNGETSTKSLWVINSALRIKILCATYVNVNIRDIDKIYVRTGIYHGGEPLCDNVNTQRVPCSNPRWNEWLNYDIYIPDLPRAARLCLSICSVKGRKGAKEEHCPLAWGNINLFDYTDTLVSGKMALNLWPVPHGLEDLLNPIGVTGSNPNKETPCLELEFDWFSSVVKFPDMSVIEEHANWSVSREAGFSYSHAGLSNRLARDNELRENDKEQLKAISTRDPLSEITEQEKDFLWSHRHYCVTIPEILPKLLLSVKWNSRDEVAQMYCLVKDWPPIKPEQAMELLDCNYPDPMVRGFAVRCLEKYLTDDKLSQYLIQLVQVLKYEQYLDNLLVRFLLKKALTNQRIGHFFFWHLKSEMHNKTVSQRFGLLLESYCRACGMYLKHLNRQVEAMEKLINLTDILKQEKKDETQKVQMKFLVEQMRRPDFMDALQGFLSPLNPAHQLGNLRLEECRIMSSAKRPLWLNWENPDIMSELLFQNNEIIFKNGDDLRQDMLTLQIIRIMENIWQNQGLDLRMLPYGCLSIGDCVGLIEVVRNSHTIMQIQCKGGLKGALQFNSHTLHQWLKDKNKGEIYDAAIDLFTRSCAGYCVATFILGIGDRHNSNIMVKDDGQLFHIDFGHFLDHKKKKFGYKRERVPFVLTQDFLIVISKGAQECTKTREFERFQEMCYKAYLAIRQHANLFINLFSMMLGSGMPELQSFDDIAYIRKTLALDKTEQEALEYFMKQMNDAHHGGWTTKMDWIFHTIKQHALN

[2] = molecular target: T2, Phosphatidylinositol 4,5-bisphosphate 3-kinase catalytic subunit gamma isoform (Homo sapiens, UniProt P48736); assay: Binding affinity to human PI3Kgamma after 1 hr by KINOMEscan assay
T2 sequence (P48736 whole entry, canonical isoform): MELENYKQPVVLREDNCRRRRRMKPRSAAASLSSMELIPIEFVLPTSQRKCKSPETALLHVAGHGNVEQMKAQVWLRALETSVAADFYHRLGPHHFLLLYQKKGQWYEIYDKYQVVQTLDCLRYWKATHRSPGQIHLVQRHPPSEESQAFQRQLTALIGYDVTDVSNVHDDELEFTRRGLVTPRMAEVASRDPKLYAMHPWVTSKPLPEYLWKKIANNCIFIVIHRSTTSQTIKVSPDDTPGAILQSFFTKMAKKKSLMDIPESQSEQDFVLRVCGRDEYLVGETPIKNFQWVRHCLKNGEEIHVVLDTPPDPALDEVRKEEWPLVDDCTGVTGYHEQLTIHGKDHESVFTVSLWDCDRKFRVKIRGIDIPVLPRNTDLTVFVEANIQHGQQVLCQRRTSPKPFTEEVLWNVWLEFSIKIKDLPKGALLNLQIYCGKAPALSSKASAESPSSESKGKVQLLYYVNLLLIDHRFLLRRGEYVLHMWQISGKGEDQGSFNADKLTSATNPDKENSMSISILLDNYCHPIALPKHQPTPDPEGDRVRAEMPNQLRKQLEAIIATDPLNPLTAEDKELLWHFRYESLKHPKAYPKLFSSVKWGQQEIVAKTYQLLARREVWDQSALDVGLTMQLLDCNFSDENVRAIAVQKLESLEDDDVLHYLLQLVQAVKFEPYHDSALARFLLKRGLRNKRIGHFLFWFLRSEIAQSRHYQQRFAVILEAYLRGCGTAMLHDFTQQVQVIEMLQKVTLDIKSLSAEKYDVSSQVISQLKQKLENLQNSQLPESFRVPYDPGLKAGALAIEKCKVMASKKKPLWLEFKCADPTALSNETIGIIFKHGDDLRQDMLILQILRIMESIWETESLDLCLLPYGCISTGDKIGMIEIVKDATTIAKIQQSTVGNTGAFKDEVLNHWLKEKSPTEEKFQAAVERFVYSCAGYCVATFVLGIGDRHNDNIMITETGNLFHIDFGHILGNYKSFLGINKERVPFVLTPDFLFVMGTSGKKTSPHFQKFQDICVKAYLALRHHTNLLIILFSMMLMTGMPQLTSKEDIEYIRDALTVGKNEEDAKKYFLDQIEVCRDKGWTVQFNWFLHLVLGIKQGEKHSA

[3] = molecular target: T3, Serine/threonine-protein kinase PLK4 (Homo sapiens) (UniProt O00444); assay: Binding affinity to human PLK4 at 1 uM after 1 hr by KINOMEscan assay
T3 sequence (whole entry): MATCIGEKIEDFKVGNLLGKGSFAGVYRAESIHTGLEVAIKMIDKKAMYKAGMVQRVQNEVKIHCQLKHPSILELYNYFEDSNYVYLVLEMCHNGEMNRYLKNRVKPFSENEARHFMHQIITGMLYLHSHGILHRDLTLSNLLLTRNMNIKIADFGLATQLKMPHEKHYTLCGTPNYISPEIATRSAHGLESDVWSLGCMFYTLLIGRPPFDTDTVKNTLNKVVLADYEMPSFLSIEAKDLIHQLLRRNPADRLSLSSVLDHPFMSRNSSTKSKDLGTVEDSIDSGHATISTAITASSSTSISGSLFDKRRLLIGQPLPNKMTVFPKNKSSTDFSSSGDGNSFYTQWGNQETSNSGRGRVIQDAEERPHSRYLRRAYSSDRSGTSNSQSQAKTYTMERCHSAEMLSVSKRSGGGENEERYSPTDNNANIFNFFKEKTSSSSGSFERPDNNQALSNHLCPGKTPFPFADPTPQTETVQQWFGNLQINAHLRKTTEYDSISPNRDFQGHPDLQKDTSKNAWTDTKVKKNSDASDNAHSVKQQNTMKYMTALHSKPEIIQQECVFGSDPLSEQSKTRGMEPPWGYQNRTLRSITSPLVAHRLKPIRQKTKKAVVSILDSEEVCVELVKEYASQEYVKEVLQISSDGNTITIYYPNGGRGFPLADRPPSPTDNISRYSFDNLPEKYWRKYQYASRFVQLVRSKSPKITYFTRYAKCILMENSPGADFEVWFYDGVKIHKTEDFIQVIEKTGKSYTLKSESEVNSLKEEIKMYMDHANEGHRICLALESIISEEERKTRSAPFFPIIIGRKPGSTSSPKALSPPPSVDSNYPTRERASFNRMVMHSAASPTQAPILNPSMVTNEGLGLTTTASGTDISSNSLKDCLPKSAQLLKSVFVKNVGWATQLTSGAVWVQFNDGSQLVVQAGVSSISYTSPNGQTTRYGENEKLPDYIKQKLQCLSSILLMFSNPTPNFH

[4] = molecular target: Aurora kinase B (Homo sapiens) (UniProt Q96GD4); assay: Binding affinity to human AURKB at 1 uM after 1 hr by KINOMEscan assay
Aurora kinase B (Homo sapiens), sequence (Q96GD4 whole entry): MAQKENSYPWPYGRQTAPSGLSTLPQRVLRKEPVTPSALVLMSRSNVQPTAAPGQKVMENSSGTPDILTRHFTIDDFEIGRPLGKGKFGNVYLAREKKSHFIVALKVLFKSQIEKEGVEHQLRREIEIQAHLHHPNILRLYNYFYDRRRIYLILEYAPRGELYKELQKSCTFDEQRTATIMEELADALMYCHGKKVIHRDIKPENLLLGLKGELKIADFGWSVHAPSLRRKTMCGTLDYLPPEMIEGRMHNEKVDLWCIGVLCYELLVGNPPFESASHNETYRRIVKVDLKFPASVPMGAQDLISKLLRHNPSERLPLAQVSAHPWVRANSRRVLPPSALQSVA
Summary of the method: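 KINOMEscan competition binding profiling across 97 kinases. Affinity expressed as percent of control.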

[5] = molecular target: Mitogen-activated protein kinase 9 (Homo sapiens) (UniProt P45984); assay: Binding affinity to human JNK2 at 1 uM after 1 hr by KINOMEscan assay
Mitogen-activated protein kinase 9 (Homo sapiens), sequence (P45984 whole entry, looked up): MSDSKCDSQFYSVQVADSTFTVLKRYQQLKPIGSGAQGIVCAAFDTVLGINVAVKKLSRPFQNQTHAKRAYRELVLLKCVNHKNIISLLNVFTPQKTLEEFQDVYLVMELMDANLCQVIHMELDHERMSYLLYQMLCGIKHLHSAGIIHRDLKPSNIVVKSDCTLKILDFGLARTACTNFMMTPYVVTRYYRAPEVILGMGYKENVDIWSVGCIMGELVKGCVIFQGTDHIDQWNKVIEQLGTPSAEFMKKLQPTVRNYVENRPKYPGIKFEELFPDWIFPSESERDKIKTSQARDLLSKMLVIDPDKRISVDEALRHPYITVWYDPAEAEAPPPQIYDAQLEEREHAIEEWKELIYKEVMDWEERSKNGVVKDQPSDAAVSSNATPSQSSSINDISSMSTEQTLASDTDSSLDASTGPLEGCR

[6] = Inhibition of PI3K in human HeLa cells assessed as reduction in EGF-stimulated AKT phosphorylation at T308 preincubated for 10 mins followed by EGF stimulation measured after 5 mins by Western blot analysis; type: cell-based
Summary of the method: (§1)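 HeLa cells were serum-starved overnight, pretreated with compound for 10 min, then stimulated with 10 ng mL-1 EGF for 5 min. Lysis was in boiling SDS sample buffer, with protein quantified at 660 nm. Equal protein was resolved by SDS-PAGE and Western blotted for pEGFR Tyr1068, pAKT Ser473/Thr308, and pERK1/2 Thr202/Tyr204 with total proteins and GAPDH, detected by ECL.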

[7] = molecular target: Epidermal growth factor receptor (Homo sapiens) (UniProt P00533); assay: Inhibition of EGFR in human HeLa cells assessed as reduction in EGF-stimulated ERK1/2 phosphorylation at T202/Y204 at 0.3 to 100 nM preincubated for 10 mins followed by EGF stimulation measured after 5 mins by Western blot analysis; type: cell-based; summary of the method: as §1
Epidermal growth factor receptor (Homo sapiens), sequence (P00533 whole entry): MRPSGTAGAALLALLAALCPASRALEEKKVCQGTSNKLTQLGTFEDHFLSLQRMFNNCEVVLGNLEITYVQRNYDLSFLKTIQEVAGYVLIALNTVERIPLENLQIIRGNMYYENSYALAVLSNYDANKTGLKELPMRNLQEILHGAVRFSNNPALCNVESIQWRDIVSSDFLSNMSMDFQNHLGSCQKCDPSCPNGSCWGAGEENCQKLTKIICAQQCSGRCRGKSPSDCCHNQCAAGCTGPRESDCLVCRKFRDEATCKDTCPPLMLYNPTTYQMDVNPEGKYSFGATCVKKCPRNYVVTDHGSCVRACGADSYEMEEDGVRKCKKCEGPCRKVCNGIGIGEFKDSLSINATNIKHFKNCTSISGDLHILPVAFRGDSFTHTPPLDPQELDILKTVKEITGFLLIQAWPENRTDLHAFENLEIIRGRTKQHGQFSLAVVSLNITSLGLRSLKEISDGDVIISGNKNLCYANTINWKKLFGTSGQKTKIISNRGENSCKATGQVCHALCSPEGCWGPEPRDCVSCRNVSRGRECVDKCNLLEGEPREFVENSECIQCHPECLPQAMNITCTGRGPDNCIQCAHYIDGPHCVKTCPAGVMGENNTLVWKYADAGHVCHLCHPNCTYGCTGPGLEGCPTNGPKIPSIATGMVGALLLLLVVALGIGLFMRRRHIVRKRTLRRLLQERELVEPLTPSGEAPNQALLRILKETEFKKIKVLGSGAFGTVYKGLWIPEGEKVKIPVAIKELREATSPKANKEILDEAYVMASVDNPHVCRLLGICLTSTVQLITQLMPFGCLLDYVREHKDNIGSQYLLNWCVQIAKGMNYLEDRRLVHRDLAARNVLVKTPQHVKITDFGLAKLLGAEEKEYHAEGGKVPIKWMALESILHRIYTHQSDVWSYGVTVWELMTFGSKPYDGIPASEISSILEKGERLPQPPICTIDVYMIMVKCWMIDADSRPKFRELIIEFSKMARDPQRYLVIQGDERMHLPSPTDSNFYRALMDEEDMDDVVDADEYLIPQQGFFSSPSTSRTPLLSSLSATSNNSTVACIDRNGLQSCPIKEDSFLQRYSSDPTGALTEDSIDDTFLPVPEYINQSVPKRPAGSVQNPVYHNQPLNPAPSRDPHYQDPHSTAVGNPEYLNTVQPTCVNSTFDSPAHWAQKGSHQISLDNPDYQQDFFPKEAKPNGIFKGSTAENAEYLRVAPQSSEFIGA

[8] = molecular target: Epidermal growth factor receptor (Homo sapiens) (UniProt P00533); assay: Inhibition of EGFR in human HeLa cells assessed as reduction in EGF-stimulated EGFR phosphorylation at 0.3 to 100 nM preincubated for 10 mins followed by EGF stimulation measured after 5 mins by Western blot analysis; type: cell-based; summary of the method: as §1
[9] = system: Panel NCI-60 (60 carcinoma cell lines); assay: Growth inhibition of human NCI60 cells after 48 hrs by sulforhodamine B assay; type: functional
Summary of the method: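 NCI 60-cell line panel (leukemia, NSCLC, colon, CNS, melanoma, ovarian, renal, prostate, breast). 5-point dose-response curves with top concentration 50 µM. GI50, TGI and LC50 were calculated from the curves.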

[10] = molecular target: T1, Phosphatidylinositol 4,5-bisphosphate 3-kinase catalytic subunit alpha isoform; assay: Binding affinity to human PI3Kalpha equilibrate for 6 hrs by scan-kinetic platform assay
Summary of the method: (§2)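 scanKINETIC format on PI3Kα and PI3Kγ. […] Arm C: equilibrated 1 h. Arm B: equilibrated 1 h, diluted 30-fold, then re-equilibrated. Arm D: diluted immediately, then equilibrated. Kd compared with and without the dilution step to judge reversibility.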

[11] = molecular target: T1, Phosphatidylinositol 4,5-bisphosphate 3-kinase catalytic subunit alpha isoform; assay: Binding affinity to human PI3Kalpha equilibrate for 1 hr followed by 30 fold dilution and re-equilibrate for 5 hrs by scan-kinetic platform assay; summary of the method: as §2
[12] = molecular target: T1, Phosphatidylinositol 4,5-bisphosphate 3-kinase catalytic subunit alpha isoform; assay: Binding affinity to human PI3Kalpha equilibrate for 1 hr by scan-kinetic platform assay; summary of the method: as §2
[13] = molecular target: T2, Phosphatidylinositol 4,5-bisphosphate 3-kinase catalytic subunit gamma isoform; assay: Binding affinity to human PI3Kgamma equilibrate for 6 hrs by scan-kinetic platform assay; summary of the method: as §2
[14] = molecular target: T2, Phosphatidylinositol 4,5-bisphosphate 3-kinase catalytic subunit gamma isoform; assay: Binding affinity to human PI3Kgamma equilibrate for 1 hr followed by 30 fold dilution and re-equilibrate for 5 hrs by scan-kinetic platform assay; summary of the method: as §2
[15] = molecular target: T2, Phosphatidylinositol 4,5-bisphosphate 3-kinase catalytic subunit gamma isoform; assay: Binding affinity to human PI3Kgamma equilibrate for 1 hr by scan-kinetic platform assay; summary of the method: as §2
[16] = molecular target: PI3-kinase p110-alpha/p85-alpha (Homo sapiens) (UniProt P27986+P42336); assay: Binding affinity to PI3Kalpha/p85alpha (unknown origin) assessed as covalent modification at Lys802 residue at 4 uM measured for 3/300 secs by hydrogen-deuterium exchange mass spectrometry; type: protein-complex assay
Summary of the method: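 PI3Kα (p110α/p85α) preincubated 30 min at 2 μM with 4 μM inhibitor or DMSO (5% final). Diluted to 0.4 μM in 50 μL for deuterium exchange at 3 s on ice and 300 s at 20 °C. Quenched with ice-cold 2 M guanidine-HCl/3% formic acid, then UPLC-TOF-MS. Peptide changes >5% and >0.4 Da with paired t-test p<0.01 taken as significant.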

Kd [1]: 0.88 nM
Kd [2]: 3.5 nM
Activity [3]: Active
Activity [4]: Active
Activity [5]: Active
IC50 [6]: 3 nM
inhibition [7]: inactive
inhibition [8]: inactive
Kd [10]: 0.43 to 0.45 nM
Kd [11]: 0.56 to 0.72 nM
Kd [12]: 0.65 to 0.68 nM
Kd [13]: 1.9 to 2 nM
Kd [14]: 4.4 to 7.3 nM
Kd [15]: 2 to 3.3 nM
Activity [16]: Active
SMILES: CO/C=C/C(=O)c1cc2c3c(c(N)cc(NC(=O)C(C)C)c3n1)N=C2
GI50 [9]: 6 to 840 nM
